# Bioassay records deposited in PubChem by several laboratories.
# Hits are enriched below; roughly 5.3% of the tested compounds scored in any of these assays.
# Beta cell apopt = inhibitors of cytokine-induced beta cell apoptosis, primary screen, luminescence. INS-1E cytokine-induced death, ATP luminescence, 48 h; percent of positive-control rescue, neutral wells zero. protection from apoptosis, % (test concentration not listed). 0.8% of 300,000 active;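 active = Every replicate reaches about 75%, or at least half do and their mean reaches it too, limit read from the data; inconclusive = At least half of replicates reach the limit but their mean does not; inactive = Under half of replicates reach the limit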;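 note: higher means more ATP so stronger rescue from cytokine killing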
# CSC inhib = cancer stem cell viability inhibitors, primary screen, luminescence | cancer stem cell-like cells viability | inhibition, % at 7.5 µM | 1.1% of 300,000 active | AID 2717, 2010; in the data active = inhibition above about 75%; inconclusive = no clear call, values can overlap the other calls; tested in HMLE shEcad cells
# Calb FLC = C. albicans growth inhibition with fluconazole, primary screen, CaCi-2 strain, Alamar Blue fluorescence; AID 1979, 2009; 0.57% of 300,000 active; C. albicans CaCi-2 (fluconazole-resistant clinical isolate) + fluconazole, 48 h; growth inhibition, % (test concentration not listed);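 active = growth inhibition above about 58% in most replicates, limit read from the data, passing the limit was not always enough; inconclusive = exactly half the replicates above a set limit; inactive = most replicates below a set limit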;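 note: all wells also contain fluconazole at 8 µg/ml as a sub-toxic cotreatment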
# NALP3 yeast inh = NALP3 inflammasome inhibitors in reconstituted yeast, primary screen, luminescence, uHTS; Yeast reconstituted NLRP3/ASC/caspase-1, beta-gal luminescence, 24 h; inhibition, % at 10 µM; 0.39% of 330,000 active; AID 2825, 2010;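 active = inhibition of 50% or more; inactive = inhibition below 50%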
# T cruzi inh = inhibitors of intracellular T. cruzi growth, primary screen, luminescence, NIH3T3 host cells; T. cruzi beta-gal in NIH3T3, 90 h; inhibition, % (test concentration not listed); 1.4% of 300,000 active; AID 1885, 2009;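 active = mean inhibition across valid replicates above about 55%, limit read from the data; inconclusive = mean below that limit but half or more replicates reach it; inactive = mean below it, under half of replicates reach it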;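 note: signal also drops with host cell toxicity which is not excluded here; higher percent means less beta-gal luminescence so fewer parasites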
#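 System – NIH/3T3 host cells with β-galactosidase reporter T. cruzi · Doses – single 50 nL compound addition per well in DMSO · Reagent – 5000 T. cruzi trypomastigotes/well · Medium – Low-serum DMEM with 2% FBS · Timing – ≥90 h infection period, 3 h prior cell attachment · Evaluation – parasite load inhibition, % · Technique – GalScreen luminescence, 60 min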
# Mdm2-MdmX inh = inhibitors of human Mdm2-MdmX association, primary screen, cell-based, luminescence, split luciferase, SaOS-2, uHTS. Protein Mdm4 (Homo sapiens) + E3 ubiquitin-protein ligase Mdm2 (Homo sapiens), …. SaOS-2 split-luciferase Mdm2/MdmX complementation. inhibition, % at 8 µM. 3% of 330,000 active;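 active = inhibition of at least 50% at 8 µM in the primary screen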
# Hits are given with their value; - = inactive; ? = inconclusive; . = no result given.
SMILES,Beta cell apopt,CSC inhib,Calb FLC,NALP3 yeast inh,T cruzi inh,Mdm2-MdmX inh
CCC(=O)N1CCc2cc(Br)cc(S(=O)(=O)NC3CCN(Cc4ccccc4)CC3)c21,-,-,-,-,-,-
Cc1ccc(Nc2nc(Cl)nc(NC(C)(C)C)n2)cc1,.,-,94,-,-,-
CC1CCN(S(=O)(=O)c2ccc(NC(=O)Cn3nnc(-c4ccccc4F)n3)cc2)CC1,-,-,-,-,69,-
O=C1C(Nc2ccccc2)=C(N2CCCCC2)C(=O)c2ccccc21,83,-,-,-,-,-
CCc1ccc([C@@H]2CC=C(C(=O)O)[C@H](c3ccc(Cl)cc3)N2S(=O)(=O)c2ccc(C)cc2)cc1,-,79.1,.,-,.,-
O=C(Cc1n[nH]c(=O)[nH]c1=O)N/N=C/c1c(O)ccc2ccccc12,-,-,-,-,-,-
S=C(NCCSCc1c(Cl)cccc1Cl)Nc1ccccc1,-,.,95,-,56,-
COC(=O)c1ccc(CN(c2ccc(C(=O)O)c(O)c2)S(=O)(=O)c2ccc(Cl)c([N+](=O)[O-])c2)cc1,-,92,-,.,-,.
CN(Cc1nc(-c2ccncc2)no1)S(=O)(=O)c1ccccc1,-,-,-,-,-,-
CCCc1ccc(Oc2cn[nH]c2-c2ccc(O)cc2O)cc1,-,?,67.8,-,-,-
O=C(CC(C(=O)N1CCc2ccccc21)n1ccnc1)NCc1ccccc1 (configuration not stated),-,-,-,-,-,-
Cc1ccc2nc(N(CCCN(C)C)C(=O)c3ccc(S(=O)(=O)N(C)C)cc3)sc2c1,-,-,-,-,-,-
COCCCNC(=O)C[C@H]1C[C@H](C(=O)N(C(C)C)C(C)C)[C@@]2(C)c3[nH]c4cc(-c5ccco5)ccc4c3CCN2C1=O,.,.,.,.,.,-
CCCCNc1nc(-c2ccccc2)c(C(=O)OCC)cc1C#N,-,-,-,-,-,-
Cc1ccc(C(=O)N/N=C\c2ccc([N+](=O)[O-])o2)cn1,-,-,-,-,58,-
N#Cc1nc(-c2ccc(OCc3ccccc3Cl)cc2)oc1NCCCn1ccnc1,-,94,-,-,-,-
O=C(NCCCCCNC(=O)c1cccnc1)c1cccnc1,-,-,-,-,-,-
CS(=O)(=O)Nc1nnc(Cc2ccccc2)s1,-,-,-,-,-,-
Cn1cccc1/C=N/NC(=O)Cc1cccs1,105,-,-,-,-,-
O=c1oc(-c2cccnc2)nc2ccccc12,-,-,-,-,-,-
CC1=CCC2C(=O)N(c3nc(C)cc(C)n3)C(=O)C2C1 (configuration not stated),-,-,-,-,-,-
O=C(NNc1ccc(Cl)cc1)C1CCC1,-,-,84.8,-,-,-
COc1ccc(N2CCN(CC(=O)Nc3ncc(C)s3)CC2)cc1,-,-,-,-,-,-
O=C(c1ccc(Cl)cc1)C1CCCN(Cc2cccn2-c2cccnc2)C1 (configuration not stated),-,-,-,-,58.1,-
O=C(N/N=C/c1ccc(F)cc1)c1ccc(Br)cc1,-,-,?,-,-,-
SMILES,Beta cell apopt,CSC inhib,Calb FLC,NALP3 yeast inh,T cruzi inh,Mdm2-MdmX inh
Fc1ccc(C(c2ccc(F)cc2)N2CCN(C/C=C/c3ccccc3)CC2)cc1,-,99,.,-,-,-
CC(=O)Nc1cc(C)nn1-c1nc2ccccc2s1,-,-,-,-,-,-
Cc1n[nH]c(C)c1C(=O)CC1(O)C(=O)N(Cc2ccccc2)c2ccc(Br)cc21 (configuration not stated),-,-,-,-,-,-
CCCCCCCC/C=C\CCCCCCCC(=O)NCCc1ccc(O)c(O)c1,?,100,.,-,.,-
Cc1ccc(OC(=O)CCC(=O)Nc2ccc(C(N)=O)cc2)cc1,-,-,-,-,-,-
COc1cc2ccccc2cc1C(=O)N(CCN(C)C)c1nc2ccc(Br)cc2s1,-,-,101.8,-,-,-
COc1ccccc1N(Cc1cc(=O)[nH]c2ccccc12)C(C)=O,-,-,-,-,-,-
COCC(=O)Nc1cc(C)c2c(=O)oc3ccccc3c2n1,.,-,-,-,-,-
COC(=O)C1=COC(OC2OC(CO)C(O)C(O)C2O)C2C1C=CC2(O)CO (configuration not stated),.,-,.,-,.,-
CC1CN(C(=S)Nc2cccc([N+](=O)[O-])c2)CC(C)O1 (configuration not stated),-,-,121,-,.,-
Cc1ccc(CN2CCN(Cc3nc4c(s3)CCCC4)CC2CCO)cc1 (configuration not stated),-,-,-,-,56,-
O=C(NNC(=O)c1ccccc1OCc1ccccc1)c1ccccc1F,-,-,.,-,-,-
O=C(C1CC(=O)N(C2CCCC2)C1)N1CCN(c2ccc(F)cc2)CC1 (configuration not stated),.,.,-,-,-,-
CN(C)c1ccc(N=Cc2cccn2C)cc1,-,.,85,-,-,-
CCSc1ccc(NC(=O)c2cccnc2)cc1,104,-,.,-,-,-
O=C(N/N=C\C=C\c1ccc([N+](=O)[O-])o1)c1cccs1,-,-,91,-,78,-
O=C(Nc1ccc(N2CCN(C(=O)c3ccc(Cl)cc3)CC2)cc1)c1ccc([N+](=O)[O-])o1,.,.,-,.,93,.
O=S(=O)(CCN1C=CC(C(F)(F)F)=NCC1)c1ccc(F)cc1,-,-,-,-,-,-
CC(=O)Nc1ccc(NC(=O)C(Sc2ccccc2)c2ccccc2)cc1 (configuration not stated),-,-,-,-,-,-
COc1ccc(C(=O)/C=C/c2ccc(OC)c(CN3CCOCC3)c2)cc1,-,-,-,-,-,-
CC(/C=C1\SC(=S)N(c2ccc(C(=O)O)cc2)C1=O)=C\c1ccccc1,-,76,-,-,-,-
COc1cccc(Cl)c1NC(=O)N1CCN(c2ccnc3cc(Cl)ccc23)CC1,-,-,-,-,-,-
O=C(Cc1csc(Nc2nc(=S)[nH]c3ccccc23)n1)N1CCN(c2cccc(Cl)c2)CC1,-,-,-,-,-,-
COc1ccc(/C=C/c2nc3cc(-c4ccccc4)ccc3o2)cc1O,-,102,-,-,-,-
Nc1ncnc2c1ncn2[C@@H]1O[C@H](CN=C2NS(=O)(=O)c3ccccc32)[C@@H](O)[C@H]1O,-,.,.,-,.,-
SMILES,Beta cell apopt,CSC inhib,Calb FLC,NALP3 yeast inh,T cruzi inh,Mdm2-MdmX inh
NC(=O)NCCCC(=O)OCC(=O)c1ccc2ccccc2c1,-,-,-,-,-,-
CCN(CC)S(=O)(=O)c1cc(NC(=O)CNc2cccc(S(=O)(=O)N3CCCC3)c2)ccc1C,88.8,-,-,-,-,-
CN(Cc1ccc(Cl)cc1Cl)C(=O)c1cccc(S(=O)(=O)N2CCN(c3ccccc3)CC2)c1,.,-,-,-,59.6,-
CN1CCN(S(=O)(=O)c2ccc(NC(=O)Nc3cccc(Cl)c3)cc2)CC1,-,.,-,-,-,-
Cc1noc(C)c1C(=O)OCC(=O)N(C)C1(C#N)CCCCC1,-,.,.,-,.,-
Cc1cccc(-n2ncc3c(N4CCCc5ccccc54)ncnc32)c1,-,76.3,-,-,-,-
